Measured values taken from ChEMBL document CHEMBL5370647 (J Med Chem, 2023).
Converted amounts (≈) assume the structure as drawn. The source made the active and inactive calls. No cut-off for these calls is given here.

Assays:
TGF-beta receptor type-1 = molecular target: T1, TGF-beta receptor type-1 (Homo sapiens, UniProt P36897); assay: Binding affinity to wild type human partial length TGFBR1 (D179 to M503 residues) expressed in bacterial expression system by KINOMEscan assay
T1 sequence (P36897 whole entry): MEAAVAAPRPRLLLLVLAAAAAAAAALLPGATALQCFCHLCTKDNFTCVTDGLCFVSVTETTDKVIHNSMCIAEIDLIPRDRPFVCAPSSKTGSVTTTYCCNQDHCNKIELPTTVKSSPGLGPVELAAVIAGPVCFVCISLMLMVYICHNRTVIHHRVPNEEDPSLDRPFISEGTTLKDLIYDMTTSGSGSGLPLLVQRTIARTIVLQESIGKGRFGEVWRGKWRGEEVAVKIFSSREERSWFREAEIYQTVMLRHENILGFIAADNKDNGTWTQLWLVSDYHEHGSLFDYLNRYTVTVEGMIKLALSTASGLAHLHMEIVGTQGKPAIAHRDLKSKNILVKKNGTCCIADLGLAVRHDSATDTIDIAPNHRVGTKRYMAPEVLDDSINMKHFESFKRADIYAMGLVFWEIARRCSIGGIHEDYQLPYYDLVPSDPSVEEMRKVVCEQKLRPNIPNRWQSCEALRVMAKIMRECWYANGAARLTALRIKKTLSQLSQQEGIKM

[1] = Metabolic stability of the compound in CD-1 mouse liver microsomes at 5 uM by LC-TOF/MS analysis; assay type: ADME, Microsome
Procedure, shortened: (§1)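 Mouse liver microsomes incubated with compound in the presence of NADPH. Read-out is % parent compound remaining after 30 min.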

[2] = Half life in CD-1 mouse at 10 mg/kg, po by LC/MS/MS analysis; assay type: ADME, organism-based; settings: in vivo
Procedure, shortened: (§2)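 CD1 mice dosed orally at 10 mg/kg (snapshot PK study). Plasma levels followed over 5 h by LC/MS/MS. T1/2, Cmax and AUC_last derived from the plasma profile.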

[3] = system: Mycobacterium tuberculosis; assay: Antitubercular activity against non-replicating Mycobacterium tuberculosis H37Rv constitutively expressing GFP assessed as inhibition of bacterial growth incubated for 7 days under hypoxic condition followed by incubation in aerobic conditions for 1 to 5 days by spot assay; assay type: functional; settings: time 8-12 day
[4] = Cmax in CD-1 mouse at 10 mg/kg, po by LC/MS/MS analysis; assay type: ADME, organism-based; set-up: dose 10 mg/kg, route po; settings: in vivo; procedure, shortened: as §2
[5] = system: Mycobacterium tuberculosis; assay: Antitubercular activity against non-replicating Mycobacterium tuberculosis H37Rv expressing luxCDAB assessed as inhibition of bacterial growth incubated for 7 days under hypoxia conditions followed by incubation in normoxia conditions for 5 days by luminescence based analysis; assay type: functional; settings: 288 h, time 12 day
[6] = Metabolic stability of the compound in CD-1 mouse liver microsomes assessed as parent compound remaining at 5 uM preincubated for 5 mins followed by NADPH addition and measured after 30 mins by LC-TOF/MS analysis; assay type: ADME, Microsome; settings: time 35 min, read-out: Stability; procedure, shortened: as §1
[7] = system: Mycobacterium tuberculosis; assay: Antitubercular activity against replicating Mycobacterium tuberculosis H37Rv constitutively expressing GFP assessed as inhibition of bacterial growth under normoxia conditions incubated for 3 weeks by spot assay; assay type: functional; settings: 504 h
[8] = system: Mycobacterium tuberculosis; assay: Antitubercular activity against Mycobacterium tuberculosis H37Rv constitutively expressing GFP assessed as inhibition of bacterial growth at 20 uM incubated for 7 days by fluorescence based analysis; assay type: functional; settings: 168 h, time 7 day
[9] = AUC(last) in CD-1 mouse at 10 mg/kg, po by LC/MS/MS analysis; assay type: ADME, organism-based; set-up: dose 10 mg/kg, route po; settings: in vivo; procedure, shortened: as §2
[10] = system: Mycobacterium tuberculosis; assay: Antitubercular activity against RIF/INH-tolerant persistent Mycobacterium tuberculosis H37Rv assessed as reduction of viable bacteria at 4.9 uM incubated for 14 days followed by drug wash-out and measured after 21 days; assay type: functional, organism-based; settings: time 14.0 day
Procedure, shortened: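 Static at 37 °C for 14 days, washed twice, resuspended in fresh 7H9 and recovered for 28 days. CFU plated 21 and 28 days after drug removal.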

[11] = Oral bioavailability in CD-1 mouse at 10 mg/kg by LC/MS/MS analysis; assay type: ADME, organism-based; settings: in vivo
Procedure, shortened: (§3)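 Full PK study in CD1 mice at 10 mg/kg given by oral, intravenous and intraperitoneal routes. Plasma levels monitored over 8 h by LC/MS/MS.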

[12] = Volume of distribution in CD-1 mouse at 10 mg/kg by LC/MS/MS analysis; assay type: ADME, organism-based; settings: in vivo; procedure, shortened: as §3
[13] = Bioavailability in CD-1 mouse at 10 mg/kg, ip by LC/MS/MS analysis; assay type: ADME, organism-based; settings: in vivo; procedure, shortened: as §3

For `Cc1cccc(-c2nc(Nc3ccncc3)c3ccccc3n2)n1`, the Kd (TGF-beta receptor type-1) was 10 nM, the Stability [1] was “Stable” and the t1/2 [2] was 1.8 h. For the same compound, the MIC90 [3] was 1 µM (≈ 0.313 µg/mL), the Cmax [4] was 60 ng/mL and the MIC50 [5] was under 0.3 µM. It also gave an MIC90 [5] of 0.3 µM (≈ 0.094 µg/mL), a remaining at 0.5 h, 5 µM [6] of 14% and an MIC50 [7] of 16 µM (≈ 5.01 µg/mL). The MIC90 [7] was 20 µM (≈ 6.27 µg/mL), the inhibition at 20 µM [8] was over 90% and the AUClast [9] was 75 ng·h/mL.
With `Cc1cccc(-c2nc(Nc3ccc4c(c3)OCO4)c3ccccc3n2)n1` the Stability [1] was “Stable”, the t1/2 [2] was 3.4 h and the Cmax [4] was 75 ng/mL. It also gave an MIC50 [5] of under 0.3 µM, an MIC90 [5] of 1.3 µM (≈ 0.463 µg/mL) and a remaining at 0.5 h, 5 µM [6] of 30%. The AUClast [9] was 250 ng·h/mL.
With `Cc1cccc(-c2nc(Nc3ccc4nn(C)nc4c3)c3ccccc3n2)n1` the Kd (TGF-beta receptor type-1) was over 10000 nM, the Stability [1] was “Stable” and the t1/2 [2] was 4.6 h. The Cmax [4] was 150 ng/mL, the MIC50 [5] was under 0.3 µM and the MIC90 [5] was 0.3 µM (≈ 0.11 µg/mL). For the same compound, the remaining at 0.5 h, 5 µM [6] was 30% and the AUClast [9] was 440 ng·h/mL.
With `CC[C@@H](CO)NCCN[C@@H](CC)CO` the Activity [10] was “inactive”.
For `Cc1cccc(-c2nc(Nc3ccncc3)c3ccn(C)c3n2)n1`, the bioavailability [11] was 25%, the Vd [12] was 4.65 L/kg and the Stability [1] was “Stable”. The t1/2 [2] was 1.9 h, the Cmax [4] was 280 ng/mL and the MIC50 [5] was under 1 µM. It also gave an MIC90 [5] of under 1 µM, a remaining at 0.5 h, 5 µM [6] of 39% and a bioavailability [13] of 65%. The AUClast [9] was 640 ng·h/mL.
